Results from different studies.
Effect on: enzyme activity
Mode: inhibitor
FLT3: Receptor-type tyrosine-protein kinase FLT3 (FLT3, Homo sapiens, UniProt P36888)
FLT3 D835Y: Receptor-type tyrosine-protein kinase FLT3 (FLT3, Homo sapiens, UniProt P36888, D835Y)

SMILES | target | method | concentration | inhibition
CS(=O)(=O)Nc1cccc(-c2csc(NC(=O)CSc3nc4nccnc4c(=O)n3CCc3ccccc3)n2)c1 | FLT3 | – | 10 µM | 8%
COc1cc2ncnc(Nc3ccc(Oc4ccccc4)c(C)c3C)c2cc1OC | FLT3 | – | 1 µM | 15%
CCCS(=O)(=O)Nc1ccc(F)c(C(=O)c2c[nH]c3ncc(-c4ccc(Cl)cc4)cc23)c1F | FLT3 | – | 1 µM | < 20%
Cn1cnc(Br)c1C1=CN(c2ncnc3[nH]cnc23)CCS1 | FLT3 | radiometric | 2 µM | 80.5%
CNc1cccc2cc(C(=O)Nc3ccc(C(=O)O)cc3)c(=O)[nH]c12 | FLT3 D835Y | – | 10 µM | 0.73%
CN(C)C1CCN(CC#Cc2nn(C3CCCC3)c3nc(NCc4ccccc4)ncc23)C1 (centres unmarked) | FLT3 | FRET | 1 µM | 24%
COc1cc2nccc(Oc3ccc(NC(=O)c4c5n(n(-c6ccc(F)cc6)c4=O)CCCC5)cc3)c2cc1OC | FLT3 | – | 0.1 µM | 49%
CN1CC(Oc2cnc(C#N)cc2-c2ccn3nc(NC(=O)C4CC4)cc3c2)C1 | FLT3 | – | 1 µM | 0%
CNC(=O)c1ccccc1Nc1cc(Nc2ccc(N3CCOCC3)cc2OC)ncc1C(F)(F)F | FLT3 | – | 0.1 µM | > 50%
COc1cc2ncnc(Nc3ccc(Oc4ccccc4)cc3C)c2cc1OC | FLT3 D835Y | – | 1 µM | 17%
Cn1cncc1C1=CN(c2ncnc3[nH]cnc23)CCS1 | FLT3 | radiometric | 2 µM | 88.1%
